# In paper PMC9701462 (Hepatology Communications, 2022):
# Legend:
# Format in all cases: in vivo, human
# [1] = tested on: subjects with presumed F2/F3 NASH; experiment: Serum liver enzymes ALT and AST, Phase 2a exploratory efficacy; conditions: for ALT, Mean: serum
# In short: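 Serum ALT and AST are exploratory efficacy endpoints, taken as absolute and percent change from baseline. Sampling was at Day 1 before dosing, during 28 days of once-daily fasted oral dosing, and after a 14-day off-drug observation period. Analysis used repeated-measures ANOVA/ANCOVA with Bonferroni correction, or Friedman/Savage nonparametric ANOVA when data were non-normal or sparse.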
# [2] = tested on: subjects with presumed F2/F3 NASH; experiment: Collagen biomarkers; conditions: for Pro-C3, Mean: plasma
# In short: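 Adults with presumed F2/F3 NASH were randomized 2:1 to oral active or matching placebo, given as 75-mg soft-gelatin capsules once daily in the morning, fasted, for 28 days. Collagen turnover markers were sampled at baseline (Day 1, pre-dose), after 28 days of dosing, and at end of study after a 14-day observation period. Values are summarized as mean, SD, median and range.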
# [3] = Whole-blood pharmacokinetics; conditions: subjects with F2/F3 NASH, derived from CL/F and Vc/F estimates
# In short: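 Whole-blood samples were taken on Day 1 and Day 28 of once-daily oral dosing and assayed for parent drug and primary metabolites. Population PK used nonlinear mixed-effects modeling with first-order conditional estimation with interaction. Model choice used −2LL, AIC/BIC, %RSE and residual/VPC diagnostics; predictions ran to 816 h. CIs came from jackknife bootstrap (500 runs). Half-life was derived from CL/F and Vc/F estimates.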
# [4] = tested on: subjects with presumed F2/F3 NASH; experiment: Phase 2a safety and tolerability; conditions: 28 days
# In short: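 Single-blind (subjects only), 2:1 randomized, placebo-controlled, at 10 US sites. Dosing was oral, once daily in the morning, fasted, for 28 days, as 75-mg soft-gelatin capsules. AEs, SAEs, labs (chemistry, hematology, coagulation, urinalysis), ECG, vitals and physical exams were recorded at screening, at Day 1 pre-dose baseline, then weekly for 4 weeks. Results are given as counts and percentages of the safety set per group.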
# [5] = 75 mg QD oral x 28 days, Day 1 (baseline, before dosing), N = 15
# [6] = 75 mg QD oral x 28 days, Day 14, N = 15
# [7] = 75 mg QD oral x 28 days, Day 28, N = 15
# [8] = 75 mg QD oral x 28 days, Day 42 (after 14-day observation period), N = 15
# [9] = 225 mg QD oral x 28 days, Day 1 (baseline, before dosing), N = 16
# [10] = 225 mg QD oral x 28 days, Day 14, N = 16
# [11] = 225 mg QD oral x 28 days, Day 28, N = 16
# [12] = 225 mg QD oral x 28 days, Day 42 (after 14-day observation period), N = 16
# [13] = 75 mg QD oral x 28 days, Day 1 (baseline, before dosing), N = 14
# [14] = 75 mg QD oral x 28 days, Day 14, N = 14
# [15] = 75 mg QD oral x 28 days, Day 28, N = 14
# [16] = 75 mg QD oral x 28 days, Day 42 (after 14-day observation period), N = 14
# [17] = 225 mg QD oral x 28 days, Day 1 (baseline, before dosing), N = 15
# [18] = 225 mg QD oral x 28 days, Day 14, N = 15
# [19] = 225 mg QD oral x 28 days, Day 28, N = 15
substance,measurement,setting,value
Rencofilstat [RCF],"AST, Mean",[1]; [5],49.47 IU/L
same,"ALT, Mean",[1]; [5],60.53 IU/L
same,"AST, Mean",[1]; [6],39.42 IU/L
same,"ALT, Mean",[1]; [6],47.00 IU/L
same,"AST, Mean",[1]; [7],35.08 IU/L
same,"ALT, Mean",[1]; [7],42.50 IU/L
same,"AST, Mean",[1]; [8],41.45 IU/L
same,"ALT, Mean",[1]; [8],50.00 IU/L
same,"AST, Mean",[1]; [9],31.94 IU/L
same,"ALT, Mean",[1]; [9],36.06 IU/L
same,"AST, Mean",[1]; [10],32.82 IU/L
same,"ALT, Mean",[1]; [10],31.59 IU/L
same,"AST, Mean",[1]; [11],32.38 IU/L
same,"ALT, Mean",[1]; [11],30.56 IU/L
same,"AST, Mean",[1]; [12],31.38 IU/L
same,"C1M, Mean",[2]; [13],90185.71 pg/mL
same,"C6M, Mean",[2]; [13],25142.86 pg/mL
same,"PRO-C8, Mean",[2]; [5],4985.33 pg/mL
same,"Pro-C3, Mean",[2]; [13],23792.86 pg/mL
same,"C1M, Mean",[2]; [14],80125.00 pg/mL
same,"C6M, Mean",[2]; [14],25825.00 pg/mL
same,"PRO-C8, Mean",[2]; [6],4693.33 pg/mL
same,"Pro-C3, Mean",[2]; [14],22916.67 pg/mL
same,"C1M, Mean",[2]; [15],70490.91 pg/mL
same,"C6M, Mean",[2]; [15],23354.55 pg/mL
same,"PRO-C8, Mean",[2]; [7],4683.33 pg/mL
same,"Pro-C3, Mean",[2]; [15],22933.33 pg/mL
same,"C1M, Mean",[2]; [16],65309.09 pg/mL
same,"C6M, Mean",[2]; [16],23783.33 pg/mL
same,"PRO-C8, Mean",[2]; [8],4923.33 pg/mL
same,"PRO-C8, Mean",[2]; [17],4693.33 pg/mL
same,"C1M, Mean",[2]; [9],70262.50 pg/mL
same,"C6M, Mean",[2]; [9],31406.25 pg/mL
same,"Pro-C3, Mean",[2]; [17],24413.33 pg/mL
same,"PRO-C8, Mean",[2]; [18],4138.13 pg/mL
same,"C1M, Mean",[2]; [10],55843.75 pg/mL
same,"C6M, Mean",[2]; [10],29168.75 pg/mL
same,"Pro-C3, Mean",[2]; [18],22418.75 pg/mL
same,"PRO-C8, Mean",[2]; [19],4416.88 pg/mL
same,"C1M, Mean",[2]; [11],62100.00 pg/mL
same,"C6M, Mean",[2]; [11],31362.5 pg/mL
same,"Pro-C3, Mean",[2]; [19],24043.75 pg/mL
same,"PRO-C8, Mean","[2]; 225 mg QD oral x 28 days, Day 42 (after 14-day observation period), N = 15",4712.94 pg/mL
same,"C1M, Mean",[2]; [12],69850.00 pg/mL
same,"C6M, Mean",[2]; [12],33168.75 pg/mL
same,effective half-life of elimination (T1/2),[3],33.7 ± 11.1 h
same,Subjects with any TEAE,"[4]; 75 mg QD oral, N = 15",5 (33.3%) n (%)
same,TEAE: Back pain,"[4]; 75 mg QD oral, N = 15",0 (0%) n (%)
same,TEAE: Constipation,"[4]; 75 mg QD oral, N = 15",1 (6.7%) n (%)
same,TEAE: Diarrhea,"[4]; 75 mg QD oral, N = 15",0 (0%) n (%)
same,TEAE: Dizziness,"[4]; 75 mg QD oral, N = 15",0 (0%) n (%)
same,TEAE: Gastrointestinal disorders,"[4]; 75 mg QD oral, N = 15",1 (6.7%) n (%)
same,TEAE: Headache,"[4]; 75 mg QD oral, N = 15",0 (0%) n (%)
same,TEAE: Musculoskeletal disorders,"[4]; 75 mg QD oral, N = 15",2 (13.3%) n (%)
same,TEAE: Nervous system disorders,"[4]; 75 mg QD oral, N = 15",1 (6.7%) n (%)
same,deaths or treatment-emergent SAEs (TESAEs),[4]; 75 mg and 225 mg QD oral,No deaths or TESAEs
same,safety signals,[4]; 75 mg and 225 mg QD oral,No safety signals were identified
same,Subjects with any TEAE,"[4]; 225 mg QD oral, N = 17",10 (58.8%) n (%)
same,TEAE: Back pain,"[4]; 225 mg QD oral, N = 17",1 (5.9%) n (%)
same,TEAE: Constipation,"[4]; 225 mg QD oral, N = 17",2 (11.8%) n (%)
same,TEAE: Diarrhea,"[4]; 225 mg QD oral, N = 17",2 (11.8%) n (%)
same,TEAE: Dizziness,"[4]; 225 mg QD oral, N = 17",1 (5.9%) n (%)
same,TEAE: Gastrointestinal disorders,"[4]; 225 mg QD oral, N = 17",5 (29.4%) n (%)
same,TEAE: Headache,"[4]; 225 mg QD oral, N = 17",1 (5.9%) n (%)
same,TEAE: Musculoskeletal disorders,"[4]; 225 mg QD oral, N = 17",2 (11.8%) n (%)
same,TEAE: Nervous system disorders,"[4]; 225 mg QD oral, N = 17",2 (11.8%) n (%)
